Experimental data as given in the EternaBench riboswitch data.

Tested on: MS2 coat protein
Assay: apparent Kd, MS2 coat protein; higher = weaker binding; RNA-MaP array; FMN 200 µM where present
How it was run: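 Green signal from SNAP-549-labelled MS2 coat protein was normalised to red-channel RNA signal and to the median Fmax of control clusters. The protein was titrated from 0.7 or 1.5 nM, doubling to 3 µM, without and then with constant ligand, over designs transcribed by stalled E. coli RNA polymerase on Illumina sequencing-chip clusters, in 100 mM Tris-HCl pH 7.5, 80 mM KCl, 4 mM MgCl2, BSA, DTT, yeast tRNA and Tween-20. The apparent Kd is the median of filtered per-cluster binding-curve fits.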

[1] = designed as: OFF switch for flavin mononucleotide, no ligand
[2] = ligand present: flavin mononucleotide, designed as: OFF switch for flavin mononucleotide
[3] = designed as: ON switch for flavin mononucleotide, no ligand
[4] = ligand present: flavin mononucleotide, designed as: ON switch for flavin mononucleotide

Sequence | apparent Kd [1] | apparent Kd [2] | apparent Kd [3] | apparent Kd [4]
AAAUCCGCUGAGGAUAUUAUGAGUGAGAGCUCAUGAGAAGGCGGUACAUGAGGAUCACCCAUGUCUAUGGGCAA | 419 nM | 292 nM | – | –
GUAGUAUAAAGUUCAUAAUAUAGGAUAGAAGGUGAAAAUUUGACAUGAGGAUCACCCAUGUAAUUCAAGGAUAUGUAGUUACUC | – | – | 128 nM | 96.5 nM
AUCAGCUCGUCAGGAUAUACGUCACUGCGUCAGCAGUGUGGUAAGAGCACAUGAGGAUCACCCAUGUAGAAGGGACGAGCUGAU | 6.31 nM | 9.48 nM | – | –
CAUGUGUAAGGAUAUGACAAUGGUAUCUUCGGAUACCAUUGUCAGAAGGUACAUGAGGAUCACCCAUGUAGAUC | 55 nM | 240 nM | – | –
AAUAAACUCACAGGAUAUAGCAGAGGUCGCGUGUACUUACAGGCGACUAUGCUAGAAGGGUGACCACAUGAGGAUCACCCAUGU | – | – | 746 nM | 137 nM
UGGAGAAAUCAAGGAUAUGCUACCGUUUCGGUAGCAGAAGGUGAUCACAUGAGGAUCACCCAUGUAUGCAUGCGUGAGCGUGCU | – | – | 46.4 nM | 289 nM
GGAUAGUGUCGUUAUCCGUAGCGAACAUGAGGAUCACCCAUGUAGGAUAUGUUAUUAAACUAAUAACAGAAGGGCGUGAGUCUC | 429 nM | 480 nM | – | –
ACUUCACAUGAGGAUCACCCAUGUCAGGAUAUCCAGCACUAGCAGGCUCGCUCUUGAAGGAGAAGGGACGGGUA | 46.1 nM | 54.6 nM | – | –
UUUACAUGAGGAUCACCCAUGUCUUGAAAGAUUAGUUUUGGUGAGGAUAUACAUGAUAAAGAAUUGUAGAAGGCACUGGGUACA | – | – | 258 nM | 124 nM
GGGUACAUCGGAGGAUAUCAUGUAAAUACAUGAGGAUCACCCAUGUCGAUGGAGACAUCGGAGAUUGAGAAGGCCGAUAUACCG | – | – | 139 nM | 9.34 nM
GAUUAACAUGAGGAUCACCCAUGUGAGGAUAUGGAAUGGCUCACUUUUCGAUUCCCGUCUAGAAGGCACAUCUU | 54.6 nM | 53.3 nM | – | –
CGAACCAUGUAGAAGGCUGUCUUAAAAUAGGACAGAGGAUAUACAUGAGGAUCACCCAUGUACUCCUUUAAAAGGUUCGAAAUA | – | 7.03 nM | – | –
UAAAUCAAGUCAGGAUAUCGUGCGGUUGGUCGUUACAUGAGGAUCACCCAUGUCUUCCGUUAGCUCGAGAAGGGACGUGAGCCC | – | – | 40 nM | 11.5 nM
AAUUAUAUACAGAAGGAGUUAUAUUAAGUAUUACUAGGAUAUGUUCACAUGAGGAUCACCCAUGUCAUAUUGGGAUUUAUUUUU | 17 nM | 21.6 nM | – | –
AUAAACAUGAGGAUCACCCAUGUGAGAAGGCGCAUUACUAUAUUUAUACACUUUAAUACUAACAGCGAGGAUAUCACCUCAUAA | 15.8 nM | 24.7 nM | – | –
CCUCUACAUGAGGAUCACCCAUGUGAGGAUAUCUCGGAAAAGCCACUUAAGGUACUCCAGAGAAGGCACGUGUA | 14.6 nM | 23.7 nM | – | –
UAGAAAGAUUAAUAUGAUUACAUGAGGAUCACCCAUGUAUAUAAGGAUAUCGACGUCAAUGACGUCGAGAAGGUAUAUACAUAA | 66.3 nM | 198 nM | – | –
UUCUUACAUGAGGAUCACCCAUGUCAGGAUAUCUCCUCACUGCGCUUGCGCAGUGGAUAGAGAAGGGACAGGCU | 56.8 nM | 50.1 nM | – | –
ACGUAAAUUCGAGGAUAUCGGUGAUAUAAUUUACGAGAAGGCGAUAAUUGUGAUAAACUUAUAGACAUGAGGAUCACCCAUGUA | – | – | 42.7 nM | 37.9 nM
CCGUGACAUGAGGAUCACCCAUGUACUCGAGAAAUCGAGUGUAGAAGGGUGACCGGUCGUUUGGCACAGGAUAUACACGGUGUG | – | – | 16.6 nM | 8.92 nM
AAUUUACAGACAGGAUAUACAUGAGGAUCACCCAUGUAAUCAUAUGAUAUUUUUUUUGUAUGAGUGUAGAAGGGUCAAAUAAAA | 13.5 nM | 10.6 nM | – | –
UUAUGUUUUGUAGGAUAUCAUUAGAUUUGUAAUUUAAUUGUAAUUUAGAUAUGAGAAGGACAUUUACAUGAGGAUCACCCAUGU | 16.1 nM | 11.5 nM | – | –
CGAAGUCCGUAGAAGGGUGACAUGAGGAUCACCCAUGUGCGAGCCGAGGGAGUCAGCGGCUCGCCACAGGAUAUACGGAGCACG | – | – | 33.5 nM | 21.7 nM
AUAUAUAUAUCAGGAUAUGGACAGGCCUGUUCGUAUUGAGACAGUAACAUGAGGAUCACCCAUGUCCAGAAGGGAUAUAUAUAU | 93.2 nM | 55.1 nM | – | –
GAGGUAUUCGUAGGAUAUCCGUCGCCACCGUGUGGAGAAGGACGAACAUGAGGAUCACCCAUGUAUCAUGGUGUGGACGCUGUC | 61.8 nM | 61.7 nM | – | –
ACUACGAUAGCGAUAUGAUCGAGAGAUCAUGUCGCUAAAUUUAGAAGGACAUGAGGAUCACCCAUGUAGGAUAUGGGUCGUAGA | – | – | 28 nM | 9.62 nM
ACGGAGCUAGGAUAUACAUGAGGAUCACCCAUGUAUGAUGCGGCGCCCUUUUGCGCCUGUAGAAGGAGCACCGU | 15.9 nM | 16.5 nM | – | –
AACAGUACAGGAUAUACAUGAGGAUCACCCAUGUGAAGAAUAAGUGGAGUACCACAAAGUAGAAGGGUACUGGA | 26.7 nM | 132 nM | – | –

Sequence | apparent Kd [1] | apparent Kd [2] | apparent Kd [3] | apparent Kd [4]
CUCAGCUCGUCAGGAUAUACGUCACUGCGUCAGCAGUGUGGUAAGAUCACAUGAGGAUCACCCAUGUAGAAGGGACGAGCUGAU | 13.7 nM | 278 nM | – | –
GUAAAUCAUGUAGGAUAUGCAUGGCGAAGCUACGCAGAAGGACAUGAGGAUCACCCAUGUUAUAGCUACCAAGUUAGGUGGCAA | 110 nM | 260 nM | – | –
UAUAACAUGAGGAUCACCCAUGUGGUCGUCGUGGCCCUGUGACAGGAUAUCGGAGUUGGAGCAUACGAGAAGGGUUACGCGGCC | 10.5 nM | 12.4 nM | – | –
CGCUCAGAGAACGAUACGAAUAGACAUGAGGAUCACCCAUGUAGAAGGACAACGGAAUAAACGUUGUAGGAUAUACAUUUAGCG | 24.6 nM | 52.6 nM | – | –
GUAUGUAACAAGGAUAUGCCCUCGAUACGAUUUGCAGAAGGUGUUACAUGAGGAUCACCCAUGUGGCCUUGCAU | 19.4 nM | 74.9 nM | – | –
UUUUAGUAAGGAUAUGCGUAGAUCUACGAAAGUAGAUCUACGCAGAAGGUACAUGAGGAUCACCCAUGUAGAUU | 21.5 nM | 26.7 nM | – | –
UUUUUUUAAUAGAAGGAGGACUUCAUGAGGAUCACCCAUGUGUUAGUACUUAGGAUAUGUAAUAACAUGAGGAUCACCCAUGUC | – | – | 51.9 nM | 48.7 nM
AAAAGACAUGAGGAUCACCCAUGUGAAAACGUGCAAGGAUAUGUGUGGAAACCGUACUAUACAGAAGGUGUGUGUC | – | – | 32 nM | 41.8 nM
UUAAAUCAUGUAGGAUAUGCAUGGCGAAGCUACGCAGAAGGACAUGAGGAUCACCCAUGUUAUAGCUACCGAGUAAGGUGGCAA | 92.6 nM | 227 nM | – | –
CCGCGACACGAAGGAUAUGUGGGUGGUAGUCUGUGCUCCGCCUACAUGAGGAUCACCCAUGUAUCACAGAAGGUCGGACGUCGA | – | – | 26.7 nM | 125 nM
GUGCAGAUGUAAGGAUAUCGACUGGAAUACAGUCGAGAAGGUACAUGAGGAUCACCCAUGUAAAUGAAAGAUAAUAAACUGCAC | 15.3 nM | 26.1 nM | – | –
UGCUGGCGAGGAUAUGCUCGGGUUGCUUGUCGCGCGGUUGCACAUGAGGAUCACCCAUGUAGAAGGUGUCUGUG | 311 nM | 438 nM | – | –
GGCUCCGCUCGAGGAUAUAGCUGCAUGUAGUGUCCUGAGGCACAUGAGGAUCACCCAUGUGUAGGCUAGAAGGCGACGGACGCU | 76.1 nM | 138 nM | – | –
CUAGCAGAUGUAGGAUAUGCUCAGGAUAACUGAGCAGAAGGACAUGAGGAUCACCCAUGUAAAGUGUCUCUAAAUAACUGCUAG | 22.9 nM | 80.5 nM | – | –
AACAAGUCAGGAUAUCAUACUAAUCACUUGCUUUAAAUGUAUGAGAAGGGACAUGAGGAUCACCCAUGUAAAGA | 32.5 nM | 35.9 nM | – | –
GUCCUCUCUGAGGAUAUUAUCCGGUCCGAUUGAUAAGAAGGCAGUACAUGAGGAUCACCCAUGUGGGUCGUCUG | 37.4 nM | 111 nM | – | –
GGUUGUCAUCGUCGUCCUUUCGUUACAUGAGGAUCACCCAUGUAGGAUAUGCUGCAUUCGAUGUGGCAGAAGGGCAUGUGUGUU | 18.1 nM | 31.6 nM | – | –
CGCAAACAUGAGGAUCACCCAUGUCAAUGUGAUCAAGGAUAUGGGUUCCGAAAUGGAACACCAGAAGGUGAGUAAU | – | – | 142 nM | 37.3 nM
CUACGUGUCGAGAAGGGCUCACGUAACGGAACAGCAGGAUAUCGACAUGAGGAUCACCCAUGUCGGAACGAACGGAUCUUUAAU | 7.24 nM | 8.18 nM | – | –
GUGGUCAGACAUGAGGAUCACCCAUGUGGAAUAAAUAACACACAGGAUAUCUAAUAUAAAAUAUAAGAGAAGGGUGGAUUGGUG | – | – | 273 nM | 182 nM
UAUAUAUAGUAAGGAUAUGUAUUAAUUUGAUAAACAGAAGGUACUGACAUGAGGAUCACCCAUGUUUUAGUGUGGGCAUGUAGA | 98.9 nM | 164 nM | – | –
AGUACAUCAGGAUAUACAUGAAAGAUCAUCAUGACCUUUCUACAUGAGGAUCACCCAUGUAGAAGGGAUGUACA | 20.2 nM | 38 nM | – | –
ACAUGAUCAGGAUAUACAUGAGGAUCACCCAUGUAUUUCAAAAAGGGACUUUCUUUAUGUAGAAGGGAUCUUGU | 15.8 nM | 43.1 nM | – | –
UUUUAACAUGAGGAUCACCCAUGUGAGGAUAUCGAAAUUUAUAUUAAUAUUAAUAUAACGAGAAGGCACAUUUU | 52 nM | 70.2 nM | – | –
UGAAAUCAUGUAGGAUAUGCAUGGCGAAGCUACGCAGAAGGACAUGAGGAUCACCCAUGUUAUAGCGUCCGAUAAAGGAUGCAA | 135 nM | 139 nM | – | –
CAUCUGUGAGGAUAUGGUGAGUAGUGCCUGAGCGCUGCUCACCAGAAGGCACAUGAGGAUCACCCAUGUAUGAC | 48.4 nM | 188 nM | – | –
UGUGUGAGACAGGAUAUGCCGGAUGAAAGGCAGGUAGAAGGGUCUACAUGAGGAUCACCCAUGUGGCCGGUUGG | 17.4 nM | 18.7 nM | – | –
